Experimental data from ChEMBL document CHEMBL4346672, “Antimicrobial and KPC/AmpC inhibitory activity of functionalized benzosiloxaboroles” (Eur J Med Chem, 2019).
Values after ≈ are worked out from the molar mass of the structure shown.

Experiments:
[1] = tested on: Stenotrophomonas maltophilia; test: Bactericidal activity against Stenotrophomonas maltophilia ATCC 13637 measured after 18 hrs by CLSI broth dilution method; assay type: functional; conditions: ATCC 13637, 18 h
Outline: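 Strains stored at -80 °C and subcultured twice on tryptic soy agar before testing. Compounds dissolved in DMSO. […] MBC then determined per CLSI recommendations.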

[2] = tested on: Klebsiella pneumoniae; test: Inhibition of beta lactamase KPC-2 in Klebsiella pneumoniae 75 assessed as potentiation of ceftazidime-induced antibacterial activity by measuring ceftazidime MIC at 16 mg/L incubated for 18 hrs by broth dilution method (reference value: […] mg/L)
[3] = Cytotoxicity against human MRC5 cells assessed as cell viability at 32 ug/ml incubated for 72 hrs by MTT assay; assay type: cell-based; conditions: read-out: Activity
Outline: (§1)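 MRC-5 pd30 human fibroblasts grown in MEM with 10% FBS, 2 mM L-glutamine, penicillin/streptomycin and 1% non-essential amino acids at 37 °C, 5% CO2. Exponentially growing cells trypsinized and seeded at 8×10^3 cells/well, then dosed 18 h later with 2-fold dilutions (0.5% DMSO final) for 72 h. MTT (1 mg/ml final) added for 1 h at 37 °C, formazan dissolved in DMSO, OD read at 570 nm. Four replicates, expressed as % viable versus control.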

[4] = tested on: Klebsiella pneumoniae ATCC BAA-1705; test: Inhibition of beta lactamase KPC-2 in Klebsiella pneumoniae ATCC BAA 1705 assessed as potentiation of ceftazidime-induced antibacterial activity by measuring ceftazidime MIC at 16 mg/L incubated for 18 hrs by broth dilution method
[5] = tested on: Pseudomonas aeruginosa; test: Inhibition of beta lactamase AmpC in Pseudomonas aeruginosa MUW 700 assessed as potentiation of ceftazidime-induced antibacterial activity by measuring diameter of zone inhibition at 0.3 mg incubated for 18 hrs in presence of 30 ug ceftazidime by CLSI disc diffusion method (Rvb=11 mm)
Outline: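 AmpC combination disc test on Mueller-Hinton agar, following EUCAST guidance and Yagi et al. Inhibition zones were compared between a CAZ-30 disc and a ceftazidime disc plus agent or PBA, each at 0.3 mg per disc. Plates were incubated at 35 °C for 18 h. A zone difference of at least 5 mm was counted as inhibition.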

[6] = Cytotoxicity against human MRC5 cells assessed as cell viability at 1 ug/ml incubated for 72 hrs by MTT assay; assay type: cell-based; conditions: read-out: Activity; outline: as §1
[7] = molecular target: Class A carbapenemase KPC-2 (Escherichia coli) (UniProt A8DS27); test: Inhibition of beta lactamase KPC-2 in Escherichia coli 76 assessed as potentiation of meropenem-induced antibacterial activity by measuring meropenem MIC at 16 mg/L incubated for 18 hrs by broth dilution method (reference value: >[…] mg/L)
[8] = tested on: Klebsiella pneumoniae; test: Inhibition of beta lactamase SHV-12 in Klebsiella pneumoniae ATCC 700603 assessed as potentiation of ceftazidime-induced antibacterial activity by measuring ceftazidime MIC at 16 mg/L incubated for 18 hrs by broth dilution method (reference value: […] mg/L)
[9] = Cytotoxicity against human MRC5 cells assessed as cell viability at 0.5 ug/ml incubated for 72 hrs by MTT assay; assay type: cell-based; conditions: read-out: Activity; outline: as §1
[10] = Cytotoxicity against human MRC5 cells assessed as cell viability at 2 ug/ml incubated for 72 hrs by MTT assay; assay type: cell-based; conditions: read-out: Activity; outline: as §1
[11] = Cytotoxicity against human MRC5 cells assessed as cell viability at 8 ug/ml incubated for 72 hrs by MTT assay; assay type: cell-based; conditions: read-out: Activity; outline: as §1
[12] = tested on: Escherichia coli; test: Inhibition of beta lactamase CMY-2 in Escherichia coli 77 assessed as potentiation of ceftazidime-induced antibacterial activity by measuring ceftazidime MIC at 16 mg/L incubated for 18 hrs by broth dilution method (reference value: […] mg/L)
[13] = molecular target: Class A carbapenemase KPC-2 (Escherichia coli) (UniProt A8DS27); test: Inhibition of beta lactamase KPC-2 in Escherichia coli 76 assessed as potentiation of ceftazidime-induced antibacterial activity by measuring ceftazidime MIC at 16 mg/L incubated for 18 hrs by broth dilution method (reference value: >[…] mg/L)
[14] = tested on: Klebsiella pneumoniae ATCC BAA-1705; test: Inhibition of beta lactamase KPC-2 in Klebsiella pneumoniae ATCC BAA 1705 assessed as potentiation of meropenem-induced antibacterial activity by measuring meropenem MIC at 16 mg/L incubated for 18 hrs by broth dilution method (reference value: […] mg/L)
[15] = tested on: Escherichia coli; test: Inhibition of beta lactamase KPC-3 in Escherichia coli 82 TR assessed as potentiation of meropenem-induced antibacterial activity by measuring meropenem MIC at 16 mg/L incubated for 18 hrs by broth dilution method (reference value: 2 mg/L)
[16] = tested on: Acinetobacter baumannii; test: Inhibition of beta lactamase OXA-24 in Acinetobacter baumannii 181 assessed as potentiation of ceftazidime-induced antibacterial activity by measuring ceftazidime MIC at 16 mg/L incubated for 18 hrs by broth dilution method (reference value: >[…] mg/L)
[17] = tested on: Klebsiella pneumoniae; test: Inhibition of beta lactamase KPC-3 in Klebsiella pneumoniae 81 assessed as potentiation of ceftazidime-induced antibacterial activity by measuring ceftazidime MIC at 16 mg/L incubated for 18 hrs by broth dilution method (reference value: >[…] mg/L)
[18] = tested on: Klebsiella pneumoniae 700603; test: (§2) Inhibition of extended-spectrum beta lactamase in Klebsiella pneumoniae ATCC 700603 assessed as potentiation of cefotaxime-induced antibacterial activity by measuring diameter of zone inhibition at 0.3 mg incubated for 18 hrs in presence of 10 ug cefotaxime by CLSI disc diffusion method (Rvb=19 mm)
Outline: (§3)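 EUCAST ESBL combination disc test on Mueller-Hinton agar. Zones were compared between a ceftazidime or cefotaxime disc alone and the same disc plus agent at 0.3 mg per disc. Clavulanic acid discs at 0.01 mg per disc served as reference. Plates were incubated at 35 °C for 18 h. A difference of at least 5 mm was counted as inhibition.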

[19] = Cytotoxicity against human MRC5 cells assessed as cell viability at 4 ug/ml incubated for 72 hrs by MTT assay; assay type: cell-based; conditions: read-out: Activity; outline: as §1
[20] = tested on: Klebsiella pneumoniae; test: Inhibition of beta lactamase KPC-3 in Klebsiella pneumoniae 83 assessed as potentiation of meropenem-induced antibacterial activity by measuring meropenem MIC at 16 mg/L incubated for 18 hrs by broth dilution method (reference value: […] mg/L)
[21] = tested on: Klebsiella pneumoniae; test: Inhibition of beta lactamase CMY-2 in Klebsiella pneumoniae 78 assessed as potentiation of ceftazidime-induced antibacterial activity by measuring ceftazidime MIC at 16 mg/L incubated for 18 hrs by broth dilution method (reference value: >[…] mg/L)
[22] = tested on: Pseudomonas aeruginosa; test: Inhibition of beta lactamase AmpC in Pseudomonas aeruginosa 700 assessed as potentiation of ceftazidime-induced antibacterial activity by measuring ceftazidime MIC at 16 mg/L incubated for 18 hrs by broth dilution method (reference value: >[…] mg/L)
[23] = tested on: Pseudomonas aeruginosa; test: Inhibition of beta lactamase VIM in Pseudomonas aeruginosa 698 assessed as potentiation of ceftazidime-induced antibacterial activity by measuring ceftazidime MIC at 16 mg/L incubated for 18 hrs by broth dilution method (reference value: […] mg/L)
[24] = tested on: Klebsiella pneumoniae 700603; test: as §2, with “ceftazidime-induced” for “cefotaxime-induced”, “ceftazidime” for “cefotaxime”, “(Rvb=13” for “(Rvb=19”; outline: as §3
[25] = Dissociation constant, pKa2 of compound in 0.1 M NaOH by potentiometric analysis; assay type: physicochemical

| Compound | MBC [1] [µg/mL] | MIC [2] [µg/mL] | viability at 72 h, 32 ug/ml [3] [%] | MIC [4] [µg/mL] | inhibition zone (IZ) [5] [mm] | viability at 72 h, 1 ug/ml [6] [%] | MIC [7] [µg/mL] | MIC [8] [µg/mL] | MIC [12] [µg/mL] | MIC [13] [µg/mL] | MIC [14] [µg/mL] | MIC [15] [µg/mL] | MIC [16] [µg/mL] | MIC [17] [µg/mL] | inhibition zone (IZ) [18] [mm] | MIC [20] [µg/mL] | MIC [21] [µg/mL] | MIC [22] [µg/mL] | MIC [23] [µg/mL] | inhibition zone (IZ) [24] [mm] | other results |
| --- | --- | --- | --- | --- | --- | --- | --- | --- | --- | --- | --- | --- | --- | --- | --- | --- | --- | --- | --- | --- | --- |
| C[Si]1(C)OB(O)c2ccc(Cl)cc21 | 200 (≈ 941 µM) |  |  |  |  |  |  |  |  |  |  |  |  |  |  |  |  |  |  |  |  |
| C[Si]1(C)OB(O)c2ccc(F)c(F)c21 | 400 (≈ 1870 µM) | > 64 | 74 | 64 | 14 | 114 | > 64 | 32 | 16 | > 64 | 64 | 2 | > 64 | 64 | 19 | 32 | 64 | > 64 | 64 | 13 | viability at 72 h, 0.5 ug/ml [9]: 108%; viability at 72 h, 2 ug/ml [10]: 113%; viability at 72 h, 8 ug/ml [11]: 111%; viability at 72 h, 4 ug/ml [19]: 111% |
| C[Si]1(C)OB(O)c2cc(B(O)O)cc(F)c21 |  |  |  |  |  |  |  |  |  |  |  |  |  |  |  |  |  |  |  |  | pKa [25]: 10.2 |
| C[Si]1(C)OB(O)c2cc3c(c(F)c21)COB3O |  | > 64 | 54.3 | 64 | 16 | 112 | > 64 | 32 | 16 | > 64 | 64 | 1 | > 64 | 64 | 19 | 32 | > 64 | > 64 | 64 | 13 | viability at 72 h, 0.5 ug/ml [9]: 112%; viability at 72 h, 2 ug/ml [10]: 116%; viability at 72 h, 8 ug/ml [11]: 105%; pKa [25]: 8.6; viability at 72 h, 4 ug/ml [19]: 108% |
| C[Si]1(C)OB(O)c2ccc(B(O)O)cc21 |  | 64 | 102 | 64 | 18 | 117 | > 64 | 64 | 8 | > 64 | 32 | 0.25 | > 64 | 64 | 19 | 8 | 64 | 32 | 64 | 13 | viability at 72 h, 0.5 ug/ml [9]: 112%; viability at 72 h, 2 ug/ml [10]: 124%; viability at 72 h, 8 ug/ml [11]: 126%; viability at 72 h, 4 ug/ml [19]: 129% |
| C[Si]1(C)OB(O)c2c(F)c(F)c(F)c(F)c21 |  | 64 |  | 64 | 11 |  | > 64 | 64 | 16 | > 64 | 64 | 2 | > 64 | 64 | 19 | 32 | 64 | > 64 | 64 | 13 |  |
| C[Si]1(C)OB(O)c2c(F)c3c(c(F)c21)B(O)OC3 | 400 (≈ 1480 µM) | 64 |  | 64 | 11 |  | > 64 | 64 | 32 | > 64 | 64 | 2 | > 64 | 64 | 19 | 32 | > 64 | > 64 | 64 | 13 | pKa [25]: 7.8 |
| C[Si]1(C)OB(O)c2ccc(Cl)c(Cl)c21 | 400 (≈ 1620 µM) |  |  |  |  |  |  |  |  |  |  |  |  |  |  |  |  |  |  |  |  |
